Experimental data published in ChEMBL document CHEMBL1147663, “Structure-activity relationships of bifunctional peptides based on overlapping pharmacophores at opioid and cholecystokinin receptors” (J Med Chem, 2006).
Activity calls are given as the source filed them. The rule behind the calls is not given here. Where a SMILES comes first, the peptide text is derived from it. [ ]: non-standard residue; d: D form. NMeNle = CCCC[C@H](NC)C(=O)O

Legend:
[1] = molecular target: T1, Delta-type opioid receptor (Homo sapiens, UniProt P41143); assay: Displacement of [3H]DPDPE from human delta opioid receptor expressed in HN9.10 cells; format: cell-based
Method in brief: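 HN9.10 cell membranes (50 μg) expressing hDOR, 10 test concentrations with 1.0 nM [3H]DPDPE in 50 mM Tris pH 7.4 with peptidase inhibitors and BSA, 3 h at 25 °C, duplicates; filtration, scintillation counting. Nonspecific with 10 μM naloxone. Ki by Cheng–Prusoff.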

Mu-type opioid receptor [2] = molecular target: T2, Mu-type opioid receptor (Rattus norvegicus, UniProt P33535); assay: Displacement of [3H]DAMGO from rat mu opioid receptor expressed in HN9.10 cells; format: cell-based
Method in brief: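 HN9.10 cell membranes (50 μg) expressing rMOR, 10 test concentrations with 1.0 nM [3H]DAMGO in 50 mM Tris pH 7.4 with peptidase inhibitors and BSA, 3 h at 25 °C, duplicates; filtration, scintillation counting. Nonspecific with 10 μM naloxone. Ki by Cheng–Prusoff.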

[3] = molecular target: Mu-type opioid receptor (Rattus norvegicus) (UniProt P33535); assay: (§1) Activity against [35S]GTP-gamma-S binding to rat mu opioid receptor expressed in HN9.10 cells; format: functional, cell-based
Method in brief: (§2)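 Membranes (10 μg) from HN9.10 cells stably expressing hDOR or rMOR; various drug concentrations in duplicate or triplicate, 90 min at 30 °C in HEPES pH 7.4 with GDP, MgCl2, NaCl, 0.1 nM [35S]GTPγS; filtration, scintillation counting.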

Mu-type opioid receptor [4] = molecular target: T2, Mu-type opioid receptor; assay: as §1; format: functional, cell-based; method in brief: as §2
[5] = molecular target: Delta-type opioid receptor (Mus musculus, UniProt P32300); assay: Agonist activity at delta opioid receptor assessed as inhibition of electrically stimulated ICR mouse vas deferens contraction; format: functional, tissue-based
Method in brief: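 Vas deferens from male ICR mice, in 20 mL baths at 0.5 g tension, Mg-free oxygenated Krebs, 37 °C; electrical stimulation 0.1 Hz, 2.0 ms pulses, supramaximal voltage. Cumulative addition to maximal inhibition; integrity checked with 10 nM DPDPE. IC50 by Hill-equation nonlinear least-squares fit, at least four tissues.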

[6] = molecular target: T3, Cholecystokinin receptor type A (Homo sapiens, UniProt P32238); assay: Displacement of [125I]CCK-8(SO3) from human CCK1 receptor expressed in HEK293 cells; format: cell-based
T3 sequence (P32238 whole entry): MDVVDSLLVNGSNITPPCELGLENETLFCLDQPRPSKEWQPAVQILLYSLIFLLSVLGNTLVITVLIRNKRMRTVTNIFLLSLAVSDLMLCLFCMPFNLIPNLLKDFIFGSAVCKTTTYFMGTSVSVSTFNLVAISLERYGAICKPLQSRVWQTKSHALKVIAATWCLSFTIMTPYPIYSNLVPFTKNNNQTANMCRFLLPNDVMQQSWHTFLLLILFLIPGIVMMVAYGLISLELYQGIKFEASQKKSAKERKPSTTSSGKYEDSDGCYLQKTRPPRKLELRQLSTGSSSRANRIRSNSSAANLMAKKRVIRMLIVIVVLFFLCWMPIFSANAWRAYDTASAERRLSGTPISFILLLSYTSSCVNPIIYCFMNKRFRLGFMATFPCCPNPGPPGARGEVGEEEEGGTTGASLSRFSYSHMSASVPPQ

[7] = molecular target: T4, Gastrin/cholecystokinin type B receptor (Homo sapiens, UniProt P32239); assay: Displacement of [125I]CCK-8(SO3) from human CCK2 receptor expressed in HEK293 cells; format: cell-based
T4 sequence (P32239 whole entry): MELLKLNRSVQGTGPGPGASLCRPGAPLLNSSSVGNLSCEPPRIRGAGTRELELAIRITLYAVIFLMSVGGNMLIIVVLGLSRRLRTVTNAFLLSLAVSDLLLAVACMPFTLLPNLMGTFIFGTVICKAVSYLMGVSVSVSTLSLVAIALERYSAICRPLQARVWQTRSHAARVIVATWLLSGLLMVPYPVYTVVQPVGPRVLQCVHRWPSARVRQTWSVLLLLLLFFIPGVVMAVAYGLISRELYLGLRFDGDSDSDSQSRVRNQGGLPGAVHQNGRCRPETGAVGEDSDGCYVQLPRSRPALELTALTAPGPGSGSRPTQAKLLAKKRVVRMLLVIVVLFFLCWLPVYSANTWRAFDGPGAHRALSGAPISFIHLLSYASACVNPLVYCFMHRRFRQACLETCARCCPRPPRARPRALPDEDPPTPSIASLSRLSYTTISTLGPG

[8] = molecular target: Mu-type opioid receptor (Cavia porcellus) (UniProt P97266); assay: Agonist activity at mu opioid receptor assessed as inhibition of electrically stimulated Hartley guinea pig ileum contraction at 1 uM; format: functional, tissue-based
Method in brief: (§3)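 Longitudinal muscle–myenteric plexus strips from male Hartley guinea pig ileum, 1 g tension, oxygenated Krebs at 37 °C; 0.1 Hz, 0.4 ms supramaximal stimulation. […] Integrity checked with 10 nM PL-017. Hill-equation fit, at least four tissues.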

[9] = molecular target: T5, Cholecystokinin receptor type A (Homo sapiens) (UniProt P32238); conditions: HEK293
T5 sequence (whole entry): T3 sequence (P32238 whole entry)

[10] = molecular target: T6, Gastrin/cholecystokinin type B receptor (Homo sapiens) (UniProt P32239); conditions: HEK293
T6 sequence (whole entry): T4 sequence (P32239 whole entry)

[11] = molecular target: T1, Delta-type opioid receptor; assay: Activity against [35S]GTP-gamma-S binding to human delta opioid receptor expressed in HN9.10 cells; format: functional, cell-based; method in brief: as §2
Mu-type opioid receptor [12] = molecular target: Mu-type opioid receptor (Cavia porcellus, UniProt P97266); assay: Agonist activity at mu opioid receptor assessed as inhibition of electrically stimulated Hartley guinea pig ileum contraction; format: functional, tissue-based; method in brief: as §3
[13] = molecular target: T4, Gastrin/cholecystokinin type B receptor; assay: Antagonist activity at CCK2 receptor expressed in HEK293 cells assessed as accumulation of [3H]inositol phosphates by PI assay; format: functional, cell-based
[14] = molecular target: Delta-type opioid receptor (Mus musculus) (UniProt P32300); assay: Agonist activity at delta opioid receptor assessed as inhibition of electrically stimulated ICR mouse vas deferens contraction at 1 uM; format: functional, tissue-based
[15] = molecular target: T3, Cholecystokinin receptor type A; assay: Antagonist activity at CCK1 receptor expressed in HEK 293 cells assessed as accumulation of [3H]inositol phosphates by PI assay; format: functional, cell-based, HEK293

Delta-type opioid receptor (Mus musculus, UniProt P32300), sequence (P32300 whole entry): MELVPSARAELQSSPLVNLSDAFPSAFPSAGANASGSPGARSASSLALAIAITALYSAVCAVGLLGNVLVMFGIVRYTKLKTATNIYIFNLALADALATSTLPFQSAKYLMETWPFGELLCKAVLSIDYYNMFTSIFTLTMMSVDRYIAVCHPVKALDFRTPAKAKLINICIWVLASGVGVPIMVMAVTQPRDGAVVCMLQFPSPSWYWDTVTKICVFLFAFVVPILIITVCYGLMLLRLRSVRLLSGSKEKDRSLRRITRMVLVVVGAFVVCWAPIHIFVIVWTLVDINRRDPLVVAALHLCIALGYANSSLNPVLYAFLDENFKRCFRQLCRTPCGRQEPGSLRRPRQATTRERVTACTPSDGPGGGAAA
T2 sequence (P33535 whole entry): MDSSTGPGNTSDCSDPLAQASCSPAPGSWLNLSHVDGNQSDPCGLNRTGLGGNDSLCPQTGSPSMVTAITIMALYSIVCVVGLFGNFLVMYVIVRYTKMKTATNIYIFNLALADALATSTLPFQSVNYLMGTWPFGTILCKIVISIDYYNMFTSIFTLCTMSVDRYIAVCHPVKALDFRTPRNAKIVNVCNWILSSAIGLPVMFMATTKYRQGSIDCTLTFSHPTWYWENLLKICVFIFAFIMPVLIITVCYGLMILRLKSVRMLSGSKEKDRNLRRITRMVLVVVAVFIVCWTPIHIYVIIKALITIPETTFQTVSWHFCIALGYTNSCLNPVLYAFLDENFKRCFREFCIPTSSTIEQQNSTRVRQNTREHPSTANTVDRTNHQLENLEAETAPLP
Mu-type opioid receptor (Rattus norvegicus), sequence (P33535 whole entry): as above
T1 sequence (P41143 whole entry): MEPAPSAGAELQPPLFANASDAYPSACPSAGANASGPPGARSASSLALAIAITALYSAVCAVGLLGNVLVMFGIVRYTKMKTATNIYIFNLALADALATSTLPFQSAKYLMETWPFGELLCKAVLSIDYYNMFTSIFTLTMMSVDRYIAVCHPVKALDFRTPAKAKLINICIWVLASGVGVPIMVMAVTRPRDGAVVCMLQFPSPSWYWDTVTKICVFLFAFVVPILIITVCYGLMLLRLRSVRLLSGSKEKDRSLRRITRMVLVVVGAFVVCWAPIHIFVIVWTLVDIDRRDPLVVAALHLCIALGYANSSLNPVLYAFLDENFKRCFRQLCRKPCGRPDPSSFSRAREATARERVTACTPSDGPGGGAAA
Mu-type opioid receptor (Cavia porcellus, UniProt P97266), sequence (P97266 whole entry): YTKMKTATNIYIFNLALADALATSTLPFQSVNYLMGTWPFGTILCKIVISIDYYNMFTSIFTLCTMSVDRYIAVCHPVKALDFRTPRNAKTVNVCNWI
Mu-type opioid receptor (Cavia porcellus), sequence (P97266 whole entry): as above
Delta-type opioid receptor (Mus musculus), sequence (P32300 whole entry): as the sequence (P32300 whole entry) above

Row | SMILES | IC50 [1] | Ki [1] | IC50 (Mu-type opioid receptor [2]) | Ki (Mu-type opioid receptor [2]) | Emax [3] | EC50 (Mu-type opioid receptor [4]) | IC50 [5] | IC50 [6] | Ki [6] | IC50 [7] | Ki [7] | inhibition [8] | Log EC50 [9] | Log EC50 [10] | EC50 [11] | Emax [11] | IC50 (Mu-type opioid receptor [12]) | EC50 [13] | inhibition [14] | EC50 [15]
1 | CCCC[C@@H](NC(=O)[C@@H](N)Cc1ccc(O)cc1)C(=O)NCC(=O)N[C@H](Cc1c[nH]c2ccccc12)C(=O)N(C)[C@@H](CCCC)C(=O)N[C@@H](CC(=O)O)C(=O)N[C@@H](Cc1ccccc1)C(N)=O | 724 nM | 310 nM | 2880 nM | 1200 nM | 47% | 250 nM | 700 nM | 9120 nM | 910 nM | 1100 nM | 1100 nM | 8.8% | inactive | inactive |  |  |  |  |  | 
2 | CCCC[C@@H](C(=O)N[C@@H](CC(=O)O)C(=O)N[C@@H](Cc1ccccc1)C(N)=O)N(C)C(=O)[C@@H](Cc1c[nH]c2ccccc12)NC(=O)CNC(=O)[C@@H](Cc1ccccc1)NC(=O)[C@@H](N)Cc1ccc(O)cc1 | 1 nM | 0.42 nM | 13.8 nM | 5.9 nM | 50% |  | 24 nM | 1100 nM | 1100 nM | 1.1 nM | 1.1 nM |  | inactive |  | 29 nM | 14% | 71 nM | 2.8 nM |  | 
3 | CCCC[C@H](NC(=O)[C@@H](Cc1c[nH]c2ccccc12)NC(=O)CNC(=O)[C@@H](CCCC)NC(=O)[C@@H](N)Cc1ccc(O)cc1)C(=O)N[C@@H](CC(=O)O)C(=O)N[C@@H](Cc1ccccc1)C(N)=O | 47.9 nM | 20 nM | 631 nM | 270 nM | 110% | 20 nM | 310 nM |  |  | 2190 nM | 2200 nM |  |  | inactive | 4.1 nM | 75% | 1000 nM |  |  | 
4 | CCCC[C@@H](C(=O)N[C@@H](CC(=O)O)C(=O)N[C@@H](Cc1ccccc1)C(N)=O)N(C)C(=O)[C@H](Cc1c[nH]c2ccccc12)NC(=O)CNC(=O)[C@@H](Cc1ccccc1)NC(=O)[C@H](Cc1ccc(O)cc1)NC(=O)[C@@H](N)CC(=O)O | 550 nM | 250 nM | 11500 nM | 5200 nM | 91% | 81 nM |  | 3160 nM | 3200 nM |  |  |  | inactive |  | 110 nM | 80% |  |  |  | 
5 | CCCC[C@@H](C(=O)N[C@@H](CC(=O)O)C(=O)N[C@@H](Cc1ccccc1)C(N)=O)N(C)C(=O)[C@H](Cc1c[nH]c2ccccc12)NC(=O)CNC(=O)CNC(=O)[C@@H](N)Cc1ccc(O)cc1 (H-YGGW[NMeNle]DF-NH2) | 200 nM | 85 nM | 550 nM | 240 nM | 100% | 2 nM | 220 nM |  |  | 4.79 nM | 4.8 nM |  | inactive |  | 76 nM | 68% | 4200 nM | 32 nM |  | 
6 | CCCC[C@@H](C(=O)N[C@@H](CC(=O)O)C(=O)N[C@@H](Cc1ccccc1)C(N)=O)N(C)C(=O)[C@H](Cc1c[nH]c2ccccc12)NC(=O)CNC(=O)[C@@H]1CCCN1C(=O)[C@@H](N)Cc1ccc(O)cc1 | 3390 nM | 1500 nM |  |  |  |  |  |  |  | 0.219 nM | 0.22 nM | 1.2% |  |  |  |  |  |  | 5% | 
7 | CCCC[C@H](NC(=O)[C@H](Cc1c[nH]c2ccccc12)NC(=O)CNC(=O)[C@@H](CCCC)NC(=O)[C@@H](N)Cc1ccc(O)cc1)C(=O)N[C@@H](CC(=O)O)C(=O)N[C@@H](Cc1ccccc1)C(N)=O | 6.03 nM | 2.6 nM | 60.3 nM | 26 nM | 88% | 0.46 nM | 23 nM | 9.55 nM | 9.6 nM | 15.1 nM | 15 nM |  |  |  | 4.5 nM | 81% | 210 nM | 1900 nM |  | 2500 nM
8 | CCCC[C@H](NC(=O)[C@H](Cc1c[nH]c2ccccc12)NC(=O)CNC(=O)[C@@H](Cc1ccccc1)NC(=O)[C@@H](N)Cc1ccc(O)cc1)C(=O)N[C@@H](CC(=O)O)C(=O)N[C@@H](Cc1ccccc1)C(N)=O | 0.427 nM | 0.2 nM | 79.4 nM | 34 nM | 180% | 1.4 nM | 12 nM | 97.7 nM | 98 nM | 25.7 nM | 26 nM |  |  |  | 0.9 nM | 170% | 420 nM | 110 nM |  | 300 nM
9 | CCCC[C@@H](C(=O)N[C@@H](CC(=O)O)C(=O)N[C@@H](Cc1ccccc1)C(N)=O)N(C)C(=O)[C@H](Cc1c[nH]c2ccccc12)NC(=O)CNC(=O)[C@H]1CCCN1C(=O)[C@@H](N)Cc1ccc(O)cc1 | 200 nM | 85 nM | 6030 nM | 2600 nM | 210% | 900 nM | 890 nM | 10500 nM | > 10000 nM | 2.69 nM | 2.7 nM | 13% |  |  | 890 nM | 110% |  | 36 nM |  | 
